OX1R antag-1 = blocks the human orexin 1 receptor | O43613 | OX1R-expressing cells, FRET antagonist read-out | inhibition, % at 6.6 µM | hit rate 1.8% among 330,000; in the data active = inhibition mostly above about 38%, no sharp cut-off; inactive = mostly below about 40%;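 also: 0% = agonist challenge alone and 100% = reference antagonist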
Target sequence (O43613 whole entry, looked up): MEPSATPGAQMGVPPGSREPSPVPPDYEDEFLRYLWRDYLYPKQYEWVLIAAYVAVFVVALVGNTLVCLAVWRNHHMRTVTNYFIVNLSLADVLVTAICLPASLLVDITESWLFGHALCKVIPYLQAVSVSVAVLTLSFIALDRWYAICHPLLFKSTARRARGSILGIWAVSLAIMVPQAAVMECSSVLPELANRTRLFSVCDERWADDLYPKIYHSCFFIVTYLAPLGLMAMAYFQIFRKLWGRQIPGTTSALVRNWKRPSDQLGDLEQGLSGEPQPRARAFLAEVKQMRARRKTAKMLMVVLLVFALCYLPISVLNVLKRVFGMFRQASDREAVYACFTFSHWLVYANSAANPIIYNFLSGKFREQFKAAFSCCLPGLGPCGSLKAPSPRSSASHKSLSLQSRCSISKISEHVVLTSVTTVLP
CHO parental Ca = counter-screen: ATP calcium response change in parental CHO cells | parental CHO-K1, ATP-induced calcium, Fluo-8 fluorescence | inhibition, % at 5.6 µM | hit rate 0.63% among 330,000 | AID 463079;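 active = inhibition above that plate's mean sample inhibition plus 3 SD, cut at about 26% in these data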;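 also: 0% = ATP-challenged DMSO wells and 100% = DMSO wells without ATP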
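Test system: parental CHO cells; detection: calcium-sensitive Fluo-8 fluorescence; evaluation: percent inhibition of calcium signal; also added: ATP as calcium-mobilizing challenge; repeats: one well per compound; control set: ATP-challenged DMSO wells low, unchallenged DMSO wells high; compound: single nominal dose of 5.6 µM per compound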
GPR7 antag = human neuropeptides B/W receptor 1 antagonism. P48145. inhibition, % at 4.4 µM. hit rate 1.1% among 290,000. GPR7-expressing cells, fluorescence antagonist assay. AID 1861; in the data active = inhibition above about 16%, passing the limit was not always enough;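 also: cells stimulated with the agonist NPW; 0% = agonist with vehicle and 100% = vehicle without agonist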
OX1R antag-2 = antagonists of human orexin 1 receptor; hit rate 0.43% among 330,000; CHO/OX1R cells, Fluo-8 calcium fluorescence, orexin A; AID 434989; O43613; inhibition, % at 5 µM;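 active = inhibition above its plate's threshold, mean inhibition of all tested compounds on the plate plus 3 SD, cut at about 37% in these data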;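 also: 0% = orexin A challenge wells and 100% = SB-334867-A antagonist wells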
GalR3 antagonist = antagonists of human GalR3; HEK293 GalR3-CNG cAMP membrane potential fluorescence; galR3 body fused to GalR1 C-terminus; inhibition, % at 3 µM; hit rate 0.44% among 360,000;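 active = inhibition above the screen-wide average plus 3 SD, cut at about 13% in these data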;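 also: forskolin and galanin both at EC90 stimulate the cells; cAMP rise reported by CNG channel membrane potential dye signal; 0% = forskolin plus galanin with DMSO and 100% = forskolin alone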
OX1R HTRF confirm = OX1R (human) antagonism, HTRF confirmed | shares compounds with OX1R antag-1 | OX1R-expressing cells, HTRF antagonist assay | inhibition, % at 6.6 µM | hit rate 49% among 1,800; in the data active = inhibition above about 55%;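 also: CHO cells expressing OX1R stimulated with orexin A at about EC80; 0% = agonist challenge alone and 100% = reference antagonist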
CHO-K1 HTRF = counter-screen for OX1R antagonists: effect in parental CHO-K1 cells; shares compounds with OX1R antag-1; hit rate 48% among 1,800; HTRF counterscreen; inhibition, % at 6.6 µM; in the data active = inhibition above about 17%;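 also: 0% = agonist challenge with vehicle and 100% = vehicle alone without agonist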
Starred values were filed as active, the others as inactive; x = no result shown. Hits are enriched below; roughly 3.1% of the tested compounds scored in any of these assays.

SMILES	OX1R antag-1	CHO parental Ca	GPR7 antag	OX1R antag-2	GalR3 antagonist	OX1R HTRF confirm	CHO-K1 HTRF
Cc1ccc(C(=O)N2CCC(N3CCC(C(=O)N4CCOCC4)CC3)CC2)cc1	x	x	x	x	-1	x	x
Cc1ccccc1OCC(=O)NS(=O)(=O)c1ccc(Cl)cc1	21	-8	-1	-24	1	x	x
COc1cccc2sc(Nc3nc(-c4ccncc4)cs3)nc12	82*	6	9	16	3	98*	8
C#CCN(Cc1ccco1)C(=O)c1nnc2c3cc(OC)ccc3n(S(=O)(=O)c3ccc(OC)cc3)c2n1	x	x	x	x	-2	x	x
Cc1ccccc1Nc1nc(N)nc(CCl)n1	-1	-11	-6	-2	2	x	x
COCCN1C(=O)CN(S(C)(=O)=O)CC1(C)C(=O)Nc1c(C)cccc1C (stereo not drawn)	x	x	x	x	-6	x	x
CCOc1cc(NCCN2CCOCC2)c([N+](=O)[O-])cc1OCC	91*	-7	4	-26	-7	38	49*
CC(=O)N1C[C@@H](CO)[C@@H](N(C)C(=O)Nc2cccc3ccccc23)C[C@H]1c1ccccc1	x	x	x	x	-4	x	x
COC(=O)[C@]12C[C@H](CC(=O)NCc3ccc(C)o3)C(=O)N(Cc3ccccc3)C1=C[C@H](C(C)C)O[C@@H]2C1CC1	x	x	x	x	-6	x	x
CC(=O)N(/N=C1\Sc2ccccc2C1=O)c1cccc(C)c1	105*	2	2	9	-1	19	12
COc1ccc(-c2cc(C(F)F)n3ncc(C(=O)n4ccnc4C)c3n2)cc1	108*	-17	-4	-14	1	43	29*
O=C(NCCc1cccs1)Nc1ccc2nc([C@@H]3O[C@H](CO)[C@@H](O)[C@H]3O)[nH]c2c1	x	x	x	x	1	x	x
CCOC(=O)[C@]12CCC=C1N(Cc1ccc(Cl)cc1Cl)C(=O)[C@H](CC(=O)NCCCOC)C2	x	x	x	x	1	x	x
O=C(N/N=C/c1ccc([N+](=O)[O-])s1)c1ccccc1	107*	-11	-2	-4	-8	36	52*
CC(C)N(C(=O)Cn1cnc2cc([N+](=O)[O-])ccc2c1=O)C(C)C	141*	-10	15	-12	x	44	93*
CCN(CC(=O)Nc1ccccc1OC)C(=O)COc1ccc2ccccc2c1	97*	-19	-7	14	4	66*	4
COc1ccc(NC(=O)CSc2nnnn2C)c([N+](=O)[O-])c1	117*	-7	-4	-16	-4	25	46*
Brc1ccc(CN2CCCc3nc(-c4ccccc4)ccc32)cc1	x	x	x	x	-5	x	x
COC(=O)N/N=C/c1ccc([N+](=O)[O-])s1	106*	4	-3	10	-4	44	85*
Cc1nc(-c2ccc([N+](=O)[O-])cc2)sc1C(=O)O	156*	-8	-5	-10	-4	48	76*
N#CC(C#N)=c1ccc2c(c1)NC1(CCCCC1)N=2	191*	-8	-14	-4	-1	52	58*
C[C@@H]1CCCCO[C@@H](CN(C)C(=O)Nc2ccc(C(F)(F)F)cc2)[C@@H](C)CN([C@H](C)CO)C(=O)c2cc(NS(=O)(=O)c3ccc(Cl)cc3)ccc2O1	x	x	x	x	-3	x	x
COC(=O)/C=C1\SC(=Nc2ccc(Cl)c(Cl)c2)NC1=O	9	-16	-11	-26	-5	x	x
Cn1c(O)c(N=NC(=O)CNC(=O)c2ccco2)c2ccccc21	79*	-13	-3	-5	-4	39	48*
COc1cc(SC)ccc1C(=O)Nc1ccc2ncccc2c1	90*	-23	-3	-1	-12	86*	14
CCN1CCN(c2ccc([N+](=O)[O-])cc2S(=O)(=O)N2CCOCC2)CC1	145*	-11	-6	-9	8	36	44*
COC(=O)c1cn(NC(=O)Cc2ccc(Cl)c(Cl)c2)c(=O)c2ccccc12	87*	-18	-10	-19	1	81*	8
CC1(C(=O)NCc2ccccc2Br)CCN1Cc1ccc(-c2ccccn2)cc1 (stereo not drawn)	x	x	x	x	-10	x	x

Compound activity as filed in PubChem.
